Assay in all cases: antagonism across CCR6, APJ and CXCR6 receptors, profiling panel, selectivity assay for CXCR6 antagonist project, cell-based, CHO-K1 PathHunter beta-arrestin, luminescence, set 3 (AID 651708)
The target in assay [1] is Apelin receptor (Homo sapiens) (UniProt P35414). To be noted: antagonist mode, APJ. The essentials:
(§1)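 Material – CHO-K1 PathHunter β-arrestin cell lines for APJ, CCR6 or CXCR6 · Probe or stimulus – APJ 10 nM Apelin-13, CCR6 14 nM CCL20, CXCR6 CXCL16 · Measured by – β-arrestin recruitment luminescence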

Assay [2] addresses C-C chemokine receptor type 6 (Homo sapiens) (UniProt P51684). To be noted: antagonist mode. The essentials:
as §1

Assay [3] concerns the target C-X-C chemokine receptor type 6 (Homo sapiens) (UniProt O00574). To be noted: antagonist mode. The gist of the method: as §1

Where “and” joins values, the source holds several entries; their conditions need not be identical. Identical values can stand only once. Calls of active or inactive are those of the source.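 Rule for the calls: active = compound with IC50 above 30 µM at both the APJ and CCR6 off-target receptors, and at most 10 µM at CXCR6; inactive = the rest.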

Sequence of C-X-C chemokine receptor type 6 (Homo sapiens) (O00574 whole entry, looked up): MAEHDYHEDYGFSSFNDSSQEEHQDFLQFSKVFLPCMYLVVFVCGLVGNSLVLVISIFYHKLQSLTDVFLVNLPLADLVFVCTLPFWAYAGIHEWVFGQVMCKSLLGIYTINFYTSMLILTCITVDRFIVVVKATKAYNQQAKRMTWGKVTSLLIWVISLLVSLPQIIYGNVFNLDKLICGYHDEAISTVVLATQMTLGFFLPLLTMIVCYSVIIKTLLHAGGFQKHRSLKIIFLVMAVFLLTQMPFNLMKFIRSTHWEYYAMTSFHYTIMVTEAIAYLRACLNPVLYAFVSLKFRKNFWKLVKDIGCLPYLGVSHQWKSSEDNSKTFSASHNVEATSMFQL
Sequence of Apelin receptor (Homo sapiens) (P35414 whole entry, looked up): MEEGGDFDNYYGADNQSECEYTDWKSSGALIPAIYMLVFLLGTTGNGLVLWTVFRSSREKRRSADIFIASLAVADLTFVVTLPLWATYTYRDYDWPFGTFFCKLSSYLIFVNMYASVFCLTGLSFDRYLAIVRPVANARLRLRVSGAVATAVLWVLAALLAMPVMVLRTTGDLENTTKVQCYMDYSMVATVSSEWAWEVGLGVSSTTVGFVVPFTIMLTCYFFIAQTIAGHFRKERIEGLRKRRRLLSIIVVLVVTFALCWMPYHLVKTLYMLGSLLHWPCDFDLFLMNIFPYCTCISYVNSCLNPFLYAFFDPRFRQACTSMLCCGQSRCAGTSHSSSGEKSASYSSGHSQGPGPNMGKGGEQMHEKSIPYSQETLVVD
Sequence of C-C chemokine receptor type 6 (Homo sapiens) (P51684 whole entry, looked up): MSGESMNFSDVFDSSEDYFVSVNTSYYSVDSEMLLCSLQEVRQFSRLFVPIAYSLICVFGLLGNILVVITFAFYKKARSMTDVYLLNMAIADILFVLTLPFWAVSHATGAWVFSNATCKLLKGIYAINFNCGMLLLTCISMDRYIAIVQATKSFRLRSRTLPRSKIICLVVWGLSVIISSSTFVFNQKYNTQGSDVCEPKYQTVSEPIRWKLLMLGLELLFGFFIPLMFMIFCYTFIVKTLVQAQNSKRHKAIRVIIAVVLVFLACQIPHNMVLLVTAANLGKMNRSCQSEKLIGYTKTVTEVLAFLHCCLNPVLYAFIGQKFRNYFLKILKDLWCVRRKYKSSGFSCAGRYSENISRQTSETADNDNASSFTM

In the case of `Cc1ccc(NC(=O)CN2C3CCCC2CC(NC(=O)c2ccc4c(c2)OCO4)C3)cc1` (stereo unspecified), the IC50 is > 79 µM in assay [1] (run 1); 28.6 µM in assay [1] (run 2); > 79 µM (inactive) in assay [2] (CCR6, mean of runs); > 79 µM in assay [2] (CCR6, run 1); > 79 µM in assay [2] (CCR6, run 2); > 79 µM (inactive) in assay [3] (CXCR6, mean of runs). The half-inhibitory concentration (IC50) is > 79 µM in assay [3] (CXCR6, run 1) and > 79 µM in assay [3] (CXCR6, run 2).
Turning to `COc1ccc(C(=O)NC2CC3CCCC(C2)N3CC(=O)Nc2ccc(Cl)cc2)cc1` (stereo unspecified), the IC50 is > 79 µM (inactive) in assay [1] (mean of runs); > 79 µM in assay [1] (run 1); > 79 µM in assay [1] (run 2); > 79 µM (inactive) in assay [2] (CCR6, mean of runs); > 79 µM in assay [2] (CCR6, run 1); > 79 µM in assay [2] (CCR6, run 2). In addition, the IC50 in assay [3] (CXCR6, mean of runs) was > 79 µM (inactive); in assay [3] (CXCR6, run 1), > 79 µM; in assay [3] (CXCR6, run 2), > 79 µM.
As for `COc1cc(OC)cc(C(=O)NC2CC3CCCC(C2)N3CC(=O)Nc2ccc(Cl)cc2)c1` (stereo unspecified), the IC50 in assay [1] (mean of runs) is > 79 µM (inactive); in assay [1] (run 1) it was > 79 µM; in assay [1] (run 2), > 79 µM; in assay [2] (CCR6, mean of runs), > 79 µM (inactive); in assay [2] (CCR6, run 1), > 79 µM; in assay [2] (CCR6, run 2), > 79 µM. Also, the IC50 was > 79 µM (inactive) in assay [3] (CXCR6, mean of runs); > 79 µM in assay [3] (CXCR6, run 1); > 79 µM in assay [3] (CXCR6, run 2).
As for `O=C(CN1C2CCCC1CC(NC(=O)c1ccc3c(c1)OCO3)C2)Nc1ccc(Cl)cc1` (stereo unspecified), the IC50 was > 79 µM in assay [1] (run 1); 36.9 µM in assay [1] (run 2); > 79 µM (inactive) in assay [2] (CCR6, mean of runs); > 79 µM in assay [2] (CCR6, run 1); > 79 µM in assay [2] (CCR6, run 2); > 79 µM (inactive) in assay [3] (CXCR6, mean of runs). For the same compound, the IC50 in assay [3] (CXCR6, run 1) is > 79 µM; in assay [3] (CXCR6, run 2) it was > 79 µM.
As to `COc1ccc(C(=O)NC2CC3CCCC(C2)N3CC(=O)Nc2ccc(F)cc2)cc1` (stereo unspecified), the IC50 in assay [1] (mean of runs) is > 79 µM (inactive); in assay [1] (run 1) it was > 79 µM; in assay [1] (run 2) it was > 79 µM; in assay [2] (CCR6, mean of runs), > 79 µM (inactive); in assay [2] (CCR6, run 1), > 79 µM; in assay [2] (CCR6, run 2), > 79 µM. Moreover, the IC50 in assay [3] (CXCR6, mean of runs) is > 79 µM (inactive); in assay [3] (CXCR6, run 1), > 79 µM; in assay [3] (CXCR6, run 2) it was > 79 µM.
Turning to `COc1ccc(NC(=O)CN2C3CCCC2CC(NC(=O)c2ccc4c(c2)OCO4)C3)cc1` (stereo unspecified), the IC50 in assay [1] (mean of runs) was > 79 µM (inactive); in assay [1] (run 1), > 79 µM; in assay [1] (run 2), > 79 µM; in assay [2] (CCR6, mean of runs), > 79 µM (inactive); in assay [2] (CCR6, run 1) it was > 79 µM; in assay [2] (CCR6, run 2), > 79 µM. Further, the IC50 in assay [3] (CXCR6, mean of runs) is > 79 µM (inactive); in assay [3] (CXCR6, run 1), > 79 µM; in assay [3] (CXCR6, run 2), > 79 µM.
For `O=C(CN1C2CCCC1CC(NC(=O)c1ccc3c(c1)OCO3)C2)Nc1ccc(F)cc1` (stereo unspecified), the IC50 in assay [1] (mean of runs) was > 79 µM (inactive); in assay [1] (run 1), > 79 µM; in assay [1] (run 2), > 79 µM; in assay [2] (CCR6, mean of runs), > 79 µM (inactive); in assay [2] (CCR6, run 1), > 79 µM; in assay [2] (CCR6, run 2), > 79 µM. Further, the IC50 in assay [3] (CXCR6, mean of runs) was > 79 µM (inactive); in assay [3] (CXCR6, run 1), > 79 µM; in assay [3] (CXCR6, run 2), > 79 µM.
Take `COc1ccc(CN2C3CCCC2CC(NC(=O)c2cc(OC)c(OC)c(OC)c2)C3)cc1` (stereo unspecified): the IC50 in assay [1] (mean of runs) was 17.1 µM; in assay [1] (run 1), 10.1 µM; in assay [1] (run 2), 24.2 µM; in assay [2] (CCR6, mean of runs), > 79 µM (inactive); in assay [2] (CCR6, run 1) it was > 79 µM; in assay [2] (CCR6, run 2), > 79 µM. For the same compound, the IC50 was > 79 µM (inactive) in assay [3] (CXCR6, mean of runs); > 79 µM in assay [3] (CXCR6, run 1); > 79 µM in assay [3] (CXCR6, run 2).
As for `COc1cc(OC)cc(C(=O)NC2CC3CCCC(C2)N3CC(=O)Nc2ccc(C)cc2)c1` (stereo unspecified), the IC50 is > 79 µM (inactive) in assay [1] (mean of runs); > 79 µM in assay [1] (run 1); > 79 µM in assay [1] (run 2); > 79 µM (inactive) in assay [2] (CCR6, mean of runs); > 79 µM in assay [2] (CCR6, run 1); > 79 µM in assay [2] (CCR6, run 2). Besides, the IC50 was > 79 µM (inactive) in assay [3] (CXCR6, mean of runs); > 79 µM in assay [3] (CXCR6, run 1); > 79 µM in assay [3] (CXCR6, run 2).
On to `COc1cc(C(=O)NC2CC3CCCC(C2)N3CC(=O)Nc2ccccc2)cc(OC)c1OC` (stereo unspecified), for which the IC50 in assay [1] (mean of runs) is > 79 µM (inactive); in assay [1] (run 1), > 79 µM; in assay [1] (run 2), > 79 µM; in assay [2] (CCR6, mean of runs), > 79 µM (inactive); in assay [2] (CCR6, run 1), > 79 µM; in assay [2] (CCR6, run 2), > 79 µM. Moreover, the IC50 is 4.78 µM and 4.75 µM in assay [3] (CXCR6, mean of runs); 4.48 µM and 4.08 µM in assay [3] (CXCR6, run 1); 5.09 µM and 5.43 µM in assay [3] (CXCR6, run 2).
For the compound `COc1cc(C(=O)NC2CC3CCCC(C2)N3CC(=O)Nc2ccc(C)cc2)cc(OC)c1OC` (stereo unspecified), the IC50 in assay [1] (mean of runs) was > 79 µM (inactive); in assay [1] (run 1) it was > 79 µM; in assay [1] (run 2) it was > 79 µM; in assay [2] (CCR6, mean of runs) it was > 79 µM (inactive); in assay [2] (CCR6, run 1), > 79 µM; in assay [2] (CCR6, run 2), > 79 µM. The IC50 in assay [3] (CXCR6, mean of runs) was 5.69 µM; in assay [3] (CXCR6, run 1), 5.37 µM; in assay [3] (CXCR6, run 2) it was 6 µM.
Regarding `COc1ccc(NC(=O)CN2C3CCCC2CC(NC(=O)c2cccc(OC)c2)C3)cc1` (stereo unspecified), the IC50 in assay [1] (mean of runs) was > 79 µM (inactive); in assay [1] (run 1) it was > 79 µM; in assay [1] (run 2), > 79 µM; in assay [2] (CCR6, mean of runs), > 79 µM (inactive); in assay [2] (CCR6, run 1), > 79 µM; in assay [2] (CCR6, run 2) it was > 79 µM. Also, the IC50 in assay [3] (CXCR6, mean of runs) is > 79 µM (inactive); in assay [3] (CXCR6, run 1), > 79 µM; in assay [3] (CXCR6, run 2), > 79 µM.
As for `COc1ccc(NC(=O)CN2C3CCCC2CC(NC(=O)c2ccc(OC)cc2)C3)cc1` (stereo unspecified), the concentration for half-maximal inhibition (IC50) in assay [1] (run 1) was > 79 µM; in assay [1] (run 2) it was 4.23 µM; in assay [2] (CCR6, mean of runs), > 79 µM (inactive); in assay [2] (CCR6, run 1) it was > 79 µM; in assay [2] (CCR6, run 2), > 79 µM; in assay [3] (CXCR6, mean of runs) it was > 79 µM (inactive). Further, the half-inhibitory concentration (IC50) is > 79 µM in assay [3] (CXCR6, run 1) and > 79 µM in assay [3] (CXCR6, run 2).
As to `COc1ccc(C(=O)NC2CC3CCCC(C2)N3CC(=O)Nc2ccccc2)cc1OC` (stereo unspecified), the IC50 in assay [1] (mean of runs) was > 79 µM (inactive); in assay [1] (run 1), > 79 µM; in assay [1] (run 2), > 79 µM; in assay [2] (CCR6, mean of runs) it was > 79 µM (inactive); in assay [2] (CCR6, run 1), > 79 µM; in assay [2] (CCR6, run 2), > 79 µM. The IC50 in assay [3] (CXCR6, mean of runs) was > 79 µM (inactive); in assay [3] (CXCR6, run 1) it was > 79 µM; in assay [3] (CXCR6, run 2), > 79 µM.
Turning to `COc1cccc(C(=O)NC2CC3CCCC(C2)N3CC(=O)Nc2ccc(C)cc2)c1` (stereo unspecified), the IC50 in assay [1] (run 1) was > 79 µM; in assay [1] (run 2), 1.18 µM; in assay [2] (CCR6, mean of runs), > 79 µM (inactive); in assay [2] (CCR6, run 1), > 79 µM; in assay [2] (CCR6, run 2), > 79 µM; in assay [3] (CXCR6, mean of runs), > 79 µM (inactive). Besides, the IC50 in assay [3] (CXCR6, run 1) is > 79 µM; in assay [3] (CXCR6, run 2), > 79 µM.
With `COc1cccc(C(=O)NC2CC3CCCC(C2)N3CC(=O)Nc2ccc(F)cc2)c1` (stereo unspecified), the IC50 was > 79 µM (inactive) in assay [1] (mean of runs); > 79 µM in assay [1] (run 1); > 79 µM in assay [1] (run 2); > 79 µM (inactive) in assay [2] (CCR6, mean of runs); > 79 µM in assay [2] (CCR6, run 1); > 79 µM in assay [2] (CCR6, run 2). The IC50 in assay [3] (CXCR6, mean of runs) is > 79 µM (inactive); in assay [3] (CXCR6, run 1), > 79 µM; in assay [3] (CXCR6, run 2), > 79 µM.
For the compound `COc1cc(C(=O)NC2CC3CCCC(C2)N3CC(=O)Nc2ccccc2Cl)cc(OC)c1OC` (stereo unspecified), the 50% inhibitory concentration (IC50) is > 79 µM in assay [1] (run 1); 0.818 µM in assay [1] (run 2); > 79 µM (inactive) in assay [2] (CCR6, mean of runs); > 79 µM in assay [2] (CCR6, run 1); > 79 µM in assay [2] (CCR6, run 2); 0.338 µM in assay [3] (CXCR6, mean of runs). Also, the IC50 in assay [3] (CXCR6, run 1) was found to be 0.191 µM; in assay [3] (CXCR6, run 2), 0.484 µM.
For `COc1ccc(NC(=O)CN2C3CCCC2CC(NC(=O)c2ccc(OC)c(OC)c2)C3)cc1` (stereo unspecified), the half-inhibitory concentration (IC50) in assay [1] (run 1) is > 79 µM; in assay [1] (run 2) it was 0.307 µM; in assay [2] (CCR6, mean of runs) it was > 79 µM (inactive); in assay [2] (CCR6, run 1), > 79 µM; in assay [2] (CCR6, run 2), > 79 µM; in assay [3] (CXCR6, mean of runs), > 79 µM (inactive). The IC50 in assay [3] (CXCR6, run 1) is > 79 µM; in assay [3] (CXCR6, run 2), > 79 µM.

As a reminder, the IC50 is the midpoint of a concentration-inhibition curve.
